According to ChEMBL document CHEMBL1143374, “Solution- and solid-phase synthesis and anti-HIV activity of maslinic acid derivatives containing amino acids and peptides” (2009):
The source made the active and inactive calls. The calls are words filed in the database; no cut-off is given here.

Columns and labels:
[1] = test system: Human immunodeficiency virus 1; assay: Antiviral activity against HIV1 NL4-3 infected human MT2 cells assessed as viral infection at 25 uM administered 30 mins before viral challenge by luciferase reporter gene activation assay relative to control; assay type: functional
Procedure, shortened: (§1)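 MT-2 cells at 10^6/mL in RPMI 1640 with 10% heat-inactivated FBS, 37 °C, 5% CO2. Cells were pretreated 30 min, then infected with VSV-pseudotyped pNL4-3.Luc.R−E− virus made in 293T cells (200 ng p24). After 20 h: PBS wash, lysis in Tris-phosphate pH 7.8 buffer, luciferase read. Value is % of untreated infected cells (100%), ±S.D.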

[2] = test system: Human immunodeficiency virus 1; assay: Antiviral activity against HIV1 NL4-3 infected human MT2 cells assessed as viral infection at 10 uM administered 30 mins before viral challenge by luciferase reporter gene activation assay relative to control; assay type: functional; procedure, shortened: as §1
MT2 [3] = assay: Cell cycle arrest in HIV1 NL4-3 infected human MT2 cells assessed as accumulation at G0/G1 phase at 10 uM administered 30 mins before viral challenge measured after 24 hrs by propidium iodide staining and flow cytometry; assay type: functional
Procedure, shortened: (§2)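 MT-2 cells at 10^6/mL were pretreated 30 min, then infected 24 h with VSV-pseudotyped HIV-1 luciferase virus. Phase percentages were taken; apoptosis was scored as the sub-G0/G1 (hypodiploid) fraction.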

MT2 [4] = assay: Cell cycle arrest in HIV1 NL4-3 infected human MT2 cells assessed as accumulation at G0/G1 phase at 25 uM administered 30 mins before viral challenge measured after 24 hrs by propidium iodide staining and flow cytometry; assay type: functional; procedure, shortened: as §2
MT2 [5] = assay: Cell cycle arrest in HIV1 NL4-3 infected human MT2 cells assessed as accumulation at S phase at 10 uM administered 30 mins before viral challenge measured after 24 hrs by propidium iodide staining and flow cytometry; assay type: functional; procedure, shortened: as §2
MT2 [6] = assay: Cell cycle arrest in HIV1 NL4-3 infected human MT2 cells assessed as accumulation at S phase at 25 uM administered 30 mins before viral challenge measured after 24 hrs by propidium iodide staining and flow cytometry; assay type: functional; procedure, shortened: as §2
MT2 [7] = assay: Induction of apoptosis in HIV1 NL4-3 infected human MT2 cells at 10 uM administered 30 mins before viral challenge measured after 24 hrs by propidium iodide staining and flow cytometry; assay type: functional; procedure, shortened: as §2
MT2 [8] = assay: Cell cycle arrest in HIV1 NL4-3 infected human MT2 cells assessed as accumulation at G2/M phase at 10 uM administered 30 mins before viral challenge measured after 24 hrs by propidium iodide staining and flow cytometry; assay type: functional; procedure, shortened: as §2
MT2 [9] = assay: Induction of apoptosis in HIV1 NL4-3 infected human MT2 cells at 25 uM administered 30 mins before viral challenge measured after 24 hrs by propidium iodide staining and flow cytometry; assay type: functional; procedure, shortened: as §2
MT2 [10] = assay: Cell cycle arrest in HIV1 NL4-3 infected human MT2 cells assessed as accumulation at G2/M phase at 25 uM administered 30 mins before viral challenge measured after 24 hrs by propidium iodide staining and flow cytometry; assay type: functional; procedure, shortened: as §2
MT2 [11] = assay: Induction of apoptosis in HIV1 NL4-3 infected human MT2 cells administered 30 mins before viral challenge measured after 24 hrs by propidium iodide staining and flow cytometry; assay type: functional, cell-based; procedure, shortened: as §2

| Structure (SMILES) | Activity [1] | Activity [2] | other results |
| --- | --- | --- | --- |
| C[C@H](NC(=O)CCCNC(=O)[C@]12CCC(C)(C)C[C@H]1C1=CC[C@@H]3[C@@]4(C)C[C@@H](O)[C@H](O)C(C)(C)[C@@H]4CC[C@@]3(C)[C@]1(C)CC2)C(=O)O | 50.1% | 83.7% |  |
| CC1(C)CC[C@]2(C(=O)NCCCCCCCCCCC(=O)NCC(=O)O)CC[C@]3(C)C(=CC[C@@H]4[C@@]5(C)C[C@@H](O)[C@H](O)C(C)(C)[C@@H]5CC[C@]43C)[C@@H]2C1 | 49.8% | 85.6% |  |
| CC1(C)CC[C@]2(C(=O)NCCCCCC(=O)NCC(=O)O)CC[C@]3(C)C(=CC[C@@H]4[C@@]5(C)C[C@@H](O)[C@H](O)C(C)(C)[C@@H]5CC[C@]43C)[C@@H]2C1 | 122.1% | 125.7% |  |
| COC(=O)CCCCCCCCCCNC(=O)[C@]12CCC(C)(C)C[C@H]1C1=CC[C@@H]3[C@@]4(C)C[C@@H](O)[C@H](O)C(C)(C)[C@@H]4CC[C@@]3(C)[C@]1(C)CC2 | 35.6% | 66.9% |  |
| COC(=O)[C@@H](NC(=O)[C@]12CCC(C)(C)C[C@H]1C1=CC[C@@H]3[C@@]4(C)C[C@@H](O)[C@H](O)C(C)(C)[C@@H]4CC[C@@]3(C)[C@]1(C)CC2)C(C)C | 11.1% | 72% |  |
| COC(=O)[C@H](C)NC(=O)[C@]12CCC(C)(C)C[C@H]1C1=CC[C@@H]3[C@@]4(C)C[C@@H](O)[C@H](O)C(C)(C)[C@@H]4CC[C@@]3(C)[C@]1(C)CC2 | 8.9% | 63.6% |  |
| CC1(C)CC[C@]2(C(=O)NCC(=O)O)CC[C@]3(C)C(=CC[C@@H]4[C@@]5(C)C[C@@H](O)[C@H](O)C(C)(C)[C@@H]5CC[C@]43C)[C@@H]2C1 | 130.7% | 162.1% |  |
| C[C@H](NC(=O)CCCCCCCCCCNC(=O)[C@]12CCC(C)(C)C[C@H]1C1=CC[C@@H]3[C@@]4(C)C[C@@H](O)[C@H](O)C(C)(C)[C@@H]4CC[C@@]3(C)[C@]1(C)CC2)C(=O)O | 27.6% | 71.7% |  |
| CC(C)[C@H](NC(=O)[C@]12CCC(C)(C)C[C@H]1C1=CC[C@@H]3[C@@]4(C)C[C@@H](O)[C@H](O)C(C)(C)[C@@H]4CC[C@@]3(C)[C@]1(C)CC2)C(=O)O | 121.2% | 102.8% |  |
| CC1(C)CC[C@]2(C(=O)NCCCC(=O)O)CC[C@]3(C)C(=CC[C@@H]4[C@@]5(C)C[C@@H](O)[C@H](O)C(C)(C)[C@@H]5CC[C@]43C)[C@@H]2C1 | 93.8% | 126.4% |  |
| CC1(C)CC[C@]2(C(=O)NCCCCCCCCCCC(=O)O)CC[C@]3(C)C(=CC[C@@H]4[C@@]5(C)C[C@@H](O)[C@H](O)C(C)(C)[C@@H]5CC[C@]43C)[C@@H]2C1 | 21.5% | 56.7% | Activity (MT2 [3]): 62.6%; Activity (MT2 [4]): 53.7%; Activity (MT2 [5]): 18.8%; Activity (MT2 [6]): 22.2%; Activity (MT2 [7]): 3.5%; Activity (MT2 [8]): 15.1%; Activity (MT2 [9]): 5.2%; Activity (MT2 [10]): 18.9% |
| CC(C)[C@H](NC(=O)CCCCCNC(=O)[C@]12CCC(C)(C)C[C@H]1C1=CC[C@@H]3[C@@]4(C)C[C@@H](O)[C@H](O)C(C)(C)[C@@H]4CC[C@@]3(C)[C@]1(C)CC2)C(=O)O | 96.5% | 83.8% |  |
| CC1(C)CC[C@]2(C(=O)NCCCC(=O)NCC(=O)O)CC[C@]3(C)C(=CC[C@@H]4[C@@]5(C)C[C@@H](O)[C@H](O)C(C)(C)[C@@H]5CC[C@]43C)[C@@H]2C1 | 143.3% | 112.3% |  |
| C[C@H](NC(=O)[C@]12CCC(C)(C)C[C@H]1C1=CC[C@@H]3[C@@]4(C)C[C@@H](O)[C@H](O)C(C)(C)[C@@H]4CC[C@@]3(C)[C@]1(C)CC2)C(=O)NCC(=O)O | 184.8% | 134.5% |  |
| COC(=O)CCCNC(=O)[C@]12CCC(C)(C)C[C@H]1C1=CC[C@@H]3[C@@]4(C)C[C@@H](O)[C@H](O)C(C)(C)[C@@H]4CC[C@@]3(C)[C@]1(C)CC2 | 12% | 32.5% | Activity (MT2 [11]): Active |
| COC(=O)CCCCCNC(=O)[C@]12CCC(C)(C)C[C@H]1C1=CC[C@@H]3[C@@]4(C)C[C@@H](O)[C@H](O)C(C)(C)[C@@H]4CC[C@@]3(C)[C@]1(C)CC2 | 36.8% | 69.6% |  |
| COC(=O)CNC(=O)[C@]12CCC(C)(C)C[C@H]1C1=CC[C@@H]3[C@@]4(C)C[C@@H](O)[C@H](O)C(C)(C)[C@@H]4CC[C@@]3(C)[C@]1(C)CC2 | 56.3% | 75.5% |  |
| CC(C)[C@H](NC(=O)CCCCCCCCCCNC(=O)[C@]12CCC(C)(C)C[C@H]1C1=CC[C@@H]3[C@@]4(C)C[C@@H](O)[C@H](O)C(C)(C)[C@@H]4CC[C@@]3(C)[C@]1(C)CC2)C(=O)O | 21.2% | 44.9% | Activity (MT2 [3]): 54.6%; Activity (MT2 [4]): 59.2%; Activity (MT2 [5]): 21.4%; Activity (MT2 [6]): 20.5%; Activity (MT2 [7]): 2.1%; Activity (MT2 [8]): 21.6%; Activity (MT2 [9]): 4.6%; Activity (MT2 [10]): 15.5% |
| C[C@H](NC(=O)CCCCCNC(=O)[C@]12CCC(C)(C)C[C@H]1C1=CC[C@@H]3[C@@]4(C)C[C@@H](O)[C@H](O)C(C)(C)[C@@H]4CC[C@@]3(C)[C@]1(C)CC2)C(=O)O | 70.2% | 107% |  |
| C[C@H](NC(=O)[C@]12CCC(C)(C)C[C@H]1C1=CC[C@@H]3[C@@]4(C)C[C@@H](O)[C@H](O)C(C)(C)[C@@H]4CC[C@@]3(C)[C@]1(C)CC2)C(=O)O | 60.9% | 124.2% |  |
| CC(C)[C@H](NC(=O)CCCNC(=O)[C@]12CCC(C)(C)C[C@H]1C1=CC[C@@H]3[C@@]4(C)C[C@@H](O)[C@H](O)C(C)(C)[C@@H]4CC[C@@]3(C)[C@]1(C)CC2)C(=O)O | 130.2% | 66.2% |  |
| CC1(C)CC[C@]2(C(=O)O)CC[C@]3(C)C(=CC[C@@H]4[C@@]5(C)C[C@@H](O)[C@H](O)C(C)(C)[C@@H]5CC[C@]43C)[C@@H]2C1 [MASLINIC ACID] | 6.7% | 56.3% | Activity (MT2 [3]): 47.9%; Activity (MT2 [4]): 23.1%; Activity (MT2 [5]): 20.6%; Activity (MT2 [6]): 17.7%; Activity (MT2 [7]): 13.5%; Activity (MT2 [8]): 18.4%; Activity (MT2 [9]): 51.8%; Activity (MT2 [10]): 7.5% |
| CC1(C)CC[C@]2(C(=O)NCCCCCC(=O)O)CC[C@]3(C)C(=CC[C@@H]4[C@@]5(C)C[C@@H](O)[C@H](O)C(C)(C)[C@@H]5CC[C@]43C)[C@@H]2C1 | 79.3% | 146.4% |  |
| C[C@H](NC(=O)CCCCCNC(=O)[C@]12CCC(C)(C)C[C@H]1C1=CC[C@@H]3[C@@]4(C)C[C@@H](O)[C@H](O)C(C)(C)[C@@H]4CC[C@@]3(C)[C@]1(C)CC2)C(=O)NCC(=O)O | 89.6% | 170.2% |  |
